Measurements published in publication PMC2886590 (Journal of molecular biology, 2010).
Changes are numbered by the printed parent chain. Names and notes keep the numbering of the source. Each block holds one molecule with its values, some of them ahead of it.

Tests used:
[1] = system: MEIS1 promoter; assay: ChIP: MLL occupancy at MEIS1; assay type: cell-based; details: HA-tagged full-length MLL, 293T cells
How it was run: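 293T cells were transfected with HA-tagged full-length MLL, wild type or point mutant, for two days. ChIP was then run with the indicated antibodies. Quantitative PCR was done on ChIP-bound and input DNA at the MEIS1 promoter, with a MEIS1 3' genomic region for comparison.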

[2] = system: H3K4me3 peptide; assay: NMR titration of PHD3 mutants with H3K4me3 peptide; assay type: binding; details: data not shown; for H3K4me3 binding of mutant (1H,15N HSQC): 0.2 mM 15N-labeled mutant PHD3, H3K4me3 12-mer peptide; for changes in 1H,15N HSQC spectra induced by H3K4me3 peptide: 0.2 mM 15N-labeled mutant PHD3
How it was run: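 PHD3 finger (residues 1565-1627, wild type or mutant) was expressed as a GST fusion in E. coli BL21(DE3) pLysS grown in 15NH4Cl minimal medium. It was affinity-purified, GST-cleaved, size-exclusion purified and held in 25 mM d11-Tris pH 6.8, 150 mM KCl, 10 mM deuterated DTT and 7% 2H2O. 12-mer histone tail peptides were added stepwise to 0.2 mM protein, and normalized chemical shift changes were tracked in 1H,15N HSQC spectra.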

[3] = system: histone H3 tail (H3K4me3); assay type: binding; details: mutant PHD3; pull-down, microarray and NMR
How it was run: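 GST-fused MLL PHD3 (residues 1565-1627), wild type or mutant, was expressed in E. coli BL21(DE3) pLysS and purified on glutathione resin. It was incubated with C-terminally biotinylated histone H3 tail peptides (residues 1-21) on streptavidin beads in 50 mM Tris pH 7.5, 150 mM NaCl, 0.05% NP-40. Beads were washed five times, and bound protein was detected by anti-GST western blot. GST-PHD3 without peptide served as control.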

[4] = MLL protein levels by western blot; assay type: cell-based; details: 293T cells, Fig. 3B

MEIS1 occupancy [1]: also occupied the MEIS1 promoter
B1: F1568A: MLL PHD3 point mutant (GST-PHD3 in vitro; engineered into full-length MLL in cells) (protein)
chain: KGNACPLCDKCYDDDDYESKMMQCGKCDRWVHSKCENLSDEMYEILSNLPESVAYTCVNCTER
modifications: left off: GST, end not stated, kept

H3K4me3 binding of mutant (1H,15N HSQC) [2]: binding was essentially abolished | ability to recognize H3K4me3 [3]: more severely compromised | MEIS1 occupancy [1]: also occupied the MEIS1 promoter
B2: M1585A: "loss-of-function" MLL PHD3 point mutant (PHD3 in vitro; full-length MLL in cells) (protein)
chain: B1 chain with A4F, M21A
modifications: left off: GST, end not stated, kept
changes in 1H,15N HSQC spectra induced by H3K4me3 peptide [2]: small to negligible changes

H3K4me3 binding of mutant (1H,15N HSQC) [2]: binding was essentially abolished | ability to recognize H3K4me3 [3]: more severely compromised
B3: Y1576A: MLL PHD3 finger point mutant, tested in vitro only (protein)
chain: B1 chain with A4F, Y12A
modifications: left off: GST, end not stated, kept
changes in 1H,15N HSQC spectra induced by H3K4me3 peptide [2]: small to negligible changes

ability to recognize H3K4me3 [3]: more severely compromised
B4: W1594A: "loss-of-structure" MLL PHD3 point mutant (PHD3 in vitro; full-length MLL in cells) (protein)
chain: B1 chain with A4F, W30A
modifications: left off: GST, end not stated, kept
protein stability in vivo [4]: reduced stability in vivo

MEIS1 occupancy [1]: also occupied the MEIS1 promoter
B5: D1592A: MLL PHD3 point mutant, acidic residue replaced with Ala (PHD3 in vitro; full-length MLL in cells) (protein)
chain: B1 chain with A4F, D28A
modifications: left off: GST, end not stated, kept
